ChEMBL document CHEMBL4765231 (J Med Chem, 2016)
Values after ≈ are worked out from the molar mass of the structure shown. Active and inactive are the calls of the source. No cut-off for these calls is given here.

Key:
[1] = Metabolic stability in rat microsomes assessed as half life; type: ADME, Microsome
NaV1.1 = NaV1.1 (Homo sapiens, UniProt P35498); experiment: Inhibition of NaV1.1 (unknown origin) expressed in cells assessed as inhibition of peak INa current at 10 uM at 25 Hz frequency by whole-cell patch clamp method relative to control; type: cell-based; conditions: cells expressing NaV1.1
Summary of the method: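 Whole-cell manual patch clamp on non-cardiac NaV1.x channels, run at room temperature. Series resistance was compensated 90% so the command potential was reached within microseconds.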

[2] = Inhibition of late sodium current channel (unknown origin) at 25 Hz frequency by whole cell patch clamp technique; conditions: Homo sapiens
[3] = Metabolic stability in dog microsomes assessed as half life; type: ADME, Canis lupus familiaris, Microsome
NaV1.5 [4] = biological target: T1, NaV1.5 (Homo sapiens, UniProt Q14524); experiment: Inhibition of human NaV1.5 expressed in HEK293 cells assessed as inhibition of peak sodium current measured at frequency 3 Hz at -120 mV resting membrane potential at 0.3 uM by electrophysiology assay relative to control; conditions: HEK293 cells expressing human NaV1.5
T1 sequence (Q14524 whole entry): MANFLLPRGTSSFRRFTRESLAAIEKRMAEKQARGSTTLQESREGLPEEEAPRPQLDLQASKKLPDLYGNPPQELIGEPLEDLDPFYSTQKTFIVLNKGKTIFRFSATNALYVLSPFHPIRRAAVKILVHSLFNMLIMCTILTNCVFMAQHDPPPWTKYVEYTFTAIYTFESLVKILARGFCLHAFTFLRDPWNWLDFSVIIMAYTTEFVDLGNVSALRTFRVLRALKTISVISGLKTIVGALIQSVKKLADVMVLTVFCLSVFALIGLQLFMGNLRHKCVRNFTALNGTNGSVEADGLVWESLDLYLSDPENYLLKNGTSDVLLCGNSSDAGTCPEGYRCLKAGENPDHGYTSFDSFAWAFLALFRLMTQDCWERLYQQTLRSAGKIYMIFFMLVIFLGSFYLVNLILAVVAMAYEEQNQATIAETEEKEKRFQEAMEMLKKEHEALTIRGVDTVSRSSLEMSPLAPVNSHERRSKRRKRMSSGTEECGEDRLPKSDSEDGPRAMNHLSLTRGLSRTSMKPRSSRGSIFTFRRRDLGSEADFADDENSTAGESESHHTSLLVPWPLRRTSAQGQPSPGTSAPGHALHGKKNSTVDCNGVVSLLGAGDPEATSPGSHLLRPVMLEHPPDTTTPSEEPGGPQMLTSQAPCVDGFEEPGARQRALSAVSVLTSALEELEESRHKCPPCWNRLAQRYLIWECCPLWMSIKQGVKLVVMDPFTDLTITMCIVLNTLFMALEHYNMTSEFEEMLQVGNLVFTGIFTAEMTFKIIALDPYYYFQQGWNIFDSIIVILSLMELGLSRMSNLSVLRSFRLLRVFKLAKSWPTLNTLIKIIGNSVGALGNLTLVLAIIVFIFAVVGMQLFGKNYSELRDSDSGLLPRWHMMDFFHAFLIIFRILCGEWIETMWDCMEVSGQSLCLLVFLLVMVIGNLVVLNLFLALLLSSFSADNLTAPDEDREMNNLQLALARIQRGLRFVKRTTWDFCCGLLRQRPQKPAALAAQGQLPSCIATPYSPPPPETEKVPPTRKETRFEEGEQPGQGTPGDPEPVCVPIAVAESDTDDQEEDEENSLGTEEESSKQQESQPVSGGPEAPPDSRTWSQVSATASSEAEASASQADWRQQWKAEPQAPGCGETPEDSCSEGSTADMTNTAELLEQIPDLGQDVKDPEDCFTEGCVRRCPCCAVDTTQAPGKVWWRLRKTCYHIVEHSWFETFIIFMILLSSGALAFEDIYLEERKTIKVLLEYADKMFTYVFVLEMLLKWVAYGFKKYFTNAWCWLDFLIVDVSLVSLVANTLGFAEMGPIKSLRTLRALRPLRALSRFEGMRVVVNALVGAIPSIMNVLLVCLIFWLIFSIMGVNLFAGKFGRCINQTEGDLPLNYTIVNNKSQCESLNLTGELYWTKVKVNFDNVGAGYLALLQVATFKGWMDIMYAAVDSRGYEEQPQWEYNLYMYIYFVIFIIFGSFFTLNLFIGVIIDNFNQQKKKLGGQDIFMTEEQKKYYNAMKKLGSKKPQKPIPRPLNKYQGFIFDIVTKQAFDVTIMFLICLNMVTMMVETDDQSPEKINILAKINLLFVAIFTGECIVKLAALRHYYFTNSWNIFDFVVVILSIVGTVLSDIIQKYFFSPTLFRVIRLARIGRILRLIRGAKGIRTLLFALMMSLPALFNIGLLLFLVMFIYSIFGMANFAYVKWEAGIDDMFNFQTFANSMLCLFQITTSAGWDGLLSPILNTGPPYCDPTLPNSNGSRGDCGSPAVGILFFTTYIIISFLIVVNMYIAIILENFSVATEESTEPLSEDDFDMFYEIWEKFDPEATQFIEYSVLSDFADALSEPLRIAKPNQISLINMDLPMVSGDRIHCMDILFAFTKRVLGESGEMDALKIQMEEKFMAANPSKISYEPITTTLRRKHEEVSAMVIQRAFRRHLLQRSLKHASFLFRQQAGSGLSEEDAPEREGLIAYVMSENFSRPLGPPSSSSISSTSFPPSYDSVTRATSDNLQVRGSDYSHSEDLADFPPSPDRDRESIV

[5] = Metabolic stability in human microsomes assessed as half life; type: ADME, Microsome
[6] = Toxicity in rabbit model of left circumflex artery ligation-induced ischemia assessed as animal death at 1 mg/kg; type: organism-based, Oryctolagus cuniculus; conditions: in vivo
[7] = Toxicity in rabbit model of left circumflex artery ligation-induced ischemia assessed as increase in VT-VF at 1 mg/kg by electrocardiographic analysis; type: organism-based, Oryctolagus cuniculus; conditions: in vivo
NaV1.5 [8] = biological target: T1, NaV1.5; experiment: Inhibition of human NaV1.5 expressed in HEK293 cells assessed as inhibition of peak sodium current measured at frequency 3 Hz at -20 mV resting membrane potential at 1 uM by electrophysiology assay relative to control; type: cell-based; conditions: HEK293 cells expressing human NaV1.5
Oryctolagus cuniculus [9] = organism: Oryctolagus cuniculus; experiment: Cardioprotective activity in New Zealand White rabbit heart assessed as reversal of ATX-II induced late sodium current prolongation in change in duration of monophasic action potential at 90 percent repolarization at 1 uM by electrocardiographic analysis relative to control; type: functional
NaV1.5 [10] = biological target: T1, NaV1.5; experiment: Inhibition of human NaV1.5 expressed in HEK293 cells assessed as inhibition of peak sodium current measured at frequency 3 Hz at -20 mV resting membrane potential at 3 uM by electrophysiology assay relative to control; type: cell-based; conditions: HEK293 cells expressing human NaV1.5
[11] = Toxicity in New Zealand rabbit model of LAD coronary artery occlusion-induced ischemia-reperfusion injury assessed as effect on blood pressure at 0.28 to 0.52 uM; set-up: species or system Oryctolagus cuniculus; conditions: in vivo, dose 0.28-0.52 µM
Oryctolagus cuniculus [12] = organism: Oryctolagus cuniculus; experiment: (§1) Cardioprotective activity in New Zealand rabbit model of LAD coronary artery occlusion-induced ischemia-reperfusion injury assessed as inhibition of ST segment elevation at 0.52 uM for 30 mins followed by induction of ischemia for 15 mins and subsequent reperfusion for 15 mins by electrocardiographic analysis; type: functional; set-up: scale not given: the % may be the effect or the level left; conditions: time 60 min, 1 h
[13] = Toxicity in New Zealand rabbit model of LAD coronary artery occlusion-induced ischemia-reperfusion injury assessed as effect on heart rate at 0.28 to 0.52 uM; set-up: species or system Oryctolagus cuniculus; conditions: in vivo, dose 0.28-0.52 µM
[14] = Solubility of compound in water; type: physicochemical
[15] = Toxicity in New Zealand rabbit model of LAD coronary artery occlusion-induced ischemia-reperfusion injury assessed as effect on ECG interval at 0.28 to 0.52 uM; set-up: species or system Oryctolagus cuniculus; conditions: in vivo, dose 0.28-0.52 µM
Oryctolagus cuniculus [16] = organism: Oryctolagus cuniculus; experiment: as §1, with “0.28” for “0.52”; type: functional; set-up: scale not given: the % may be the effect or the level left; conditions: time 60 min, 1 h
Oryctolagus cuniculus [17] = experiment: as §1, with “intravenously administered with compound” for “at 0.52 uM”; type: functional
Homo sapiens [18] = organism: Homo sapiens; experiment: Inhibition of late sodium current channel (unknown origin) at 1 uM at 25 Hz frequency by whole cell patch clamp technique relative to control
[19] = Ratio of drug concentration in brain to plasma of coronary artery occlusion-induced ischemia-reperfusion injury rabbit model intravenously administered with compound for 30 mins measured by LC-MS/MS analysis; type: ADME, Oryctolagus cuniculus; conditions: brain and plasma, iv, read-out: BPR
[20] = biological target: Sodium channel protein type 1 subunit alpha (Homo sapiens, UniProt P35498); experiment: Inhibition of peak NaV1.1 (unknown origin) at 10 uM at 10 Hz frequency by manual patch clamp technique
Summary of the method: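 Whole-cell manual patch clamp at room temperature, with series resistance compensated 90%.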

Oryctolagus cuniculus [21] = organism: Oryctolagus cuniculus; experiment: Cardioprotective activity in New Zealand White rabbit heart assessed as reversal of ATX-II induced late sodium current prolongation in change in duration of monophasic action potential at 90 percent repolarization by electrocardiographic analysis relative to control; type: functional, tissue-based
Oryctolagus cuniculus [22] = organism: Oryctolagus cuniculus; experiment: Cardioprotective activity in rabbit assessed as decrease in chemically-induced Torsades des Pointes at 14 uM by electrocardiographic analysis; type: functional; set-up: scale not given: the % may be the effect or the level left
Oryctolagus cuniculus [23] = organism: Oryctolagus cuniculus; experiment: as §1, with “12” for “0.52”; type: functional; conditions: 1 h, time 60 min
Homo sapiens [24] = organism: Homo sapiens; experiment: Inhibition of L-type calcium channel (unknown origin)
Oryctolagus cuniculus [25] = organism: Oryctolagus cuniculus; experiment: Cardioprotective activity in New Zealand rabbit heart assessed as reversal of ATX-II induced late sodium current increase in QT interval by electrocardiographic analysis; type: functional
[26] = Inhibition of peak sodium current (unknown origin) by manual patch clamp method; set-up: species or system Homo sapiens

half-life [1] [h] | inhibition at 10 µM (NaV1.1) [%] | IC50 [2] [µM] | half-life [3] [h] | half-life [5] [h] | inhibition (Homo sapiens [18]) [%] | SMILES | other results
1.63 | 23 | 1.61 | 1.92 | 5.5 |  | O=C1c2cc(-c3ccc(Cl)c(F)c3)ccc2OCCN1Cc1ncccn1 | inhibition at 1 µM (NaV1.5 [8]): 8%; Activity (Oryctolagus cuniculus [9]): 58%
1.6 | 31 | 1.62 | 1.05 | 3.23 |  | O=C1c2cc(-c3ccc(Cl)cc3)ccc2OCCN1Cc1ncccn1 | inhibition at 3 µM (NaV1.5 [10]): 17%; Activity (Oryctolagus cuniculus [9]): 68%
3.52 | 60 | 1.08 | 6.18 | 5.8 |  | O=C1c2cc(-c3ccc(C(F)(F)F)cc3)ccc2OCCN1Cc1ncccn1 | Activity [11]: Non-Toxic; Activity (Oryctolagus cuniculus [12]): 88%; Activity [13]: Non-Toxic; solubility [14]: 87 µM (≈ 34.7 µg/mL); Activity [15]: Non-Toxic; Activity (Oryctolagus cuniculus [16]): 38%; EC50 (Oryctolagus cuniculus [17]): 0.3 µM; Activity (Oryctolagus cuniculus [17]; time 60.0 min): Dose-dependent effect; inhibition at 3 µM (NaV1.5 [10]): 27%; Activity (Oryctolagus cuniculus [9]): 62%
4.9 | 18 | 2.03 | 0.717 | 4.95 |  | O=C1c2cc(-c3cccc(OC(F)(F)F)c3)ccc2OCCN1Cc1ncccn1 | inhibition at 3 µM (NaV1.5 [10]): 3%; Activity (Oryctolagus cuniculus [9]): 29%
 |  |  |  |  | 13 | O=C1c2cc(-c3ccc(OC(F)F)cc3)ccc2OCCN1Cc1ncccn1 | 
 |  |  |  |  | 13 | COc1ccc(-c2ccc3c(c2)C(=O)N(Cc2ncccn2)CCO3)cc1 | 
5.63 | 33 | 0.77 |  | 6.55 |  | O=C1c2cc(-c3ccc(OC(F)(F)F)c(Cl)c3)ccc2OCCN1Cc1ncccn1 | inhibition at 3 µM (NaV1.5 [10]): 15%; Activity (Oryctolagus cuniculus [9]): 23%
2.5 | 23 | 2.31 | 2.62 | 6.58 |  | O=C1c2cc(-c3ccc(OC(F)(F)F)cc3)ccc2CCN1Cc1ncccn1 | solubility [14]: 60 µM (≈ 24 µg/mL); Activity (Oryctolagus cuniculus [9]): 6%
 |  |  |  |  | 26 | O=C1c2cc(-c3ccccc3OC(F)(F)F)ccc2OCCN1Cc1ncccn1 | 
 |  | 3.03 |  |  |  | O=C1c2cc(-c3cccc(C(F)(F)F)c3)ccc2OCCN1Cc1ncccn1 | 
 |  |  |  |  | 18 | O=C1c2cc(-c3ccccc3)ccc2OCCN1Cc1ncccn1 | 
5.9 | 15 | 2.07 | 5.33 | 5.07 |  | O=C1c2cc(-c3ccc(C(F)(F)F)cc3)ccc2CCN1Cc1ncccn1 | solubility [14]: 28 µM (≈ 10.7 µg/mL); Activity (Oryctolagus cuniculus [9]): 25%
 |  |  |  |  | 3 | CS(=O)(=O)c1ccc(-c2ccc3c(c2)C(=O)N(Cc2ncccn2)CCO3)cc1 | 
0.467 | 67 | 1 | 1.55 | 0.467 |  | O=C1c2cc(-c3ccc(OC(F)(F)F)cc3)ccc2OCCN1CCc1ncccn1 | inhibition at 3 µM (NaV1.5 [10]): 13%
 |  |  |  |  | 17 | O=C1c2cc(-c3ccc(C(F)F)cc3)ccc2OCCN1Cc1ncccn1 | 

More lines, now with the values behind:

SMILES | half-life [1] [h] | inhibition at 10 µM (NaV1.1) [%] | IC50 [2] [µM] | half-life [3] [h] | half-life [5] [h] | inhibition (Homo sapiens [18]) [%] | other results
O=C1c2cc(-c3ccc(OC(F)(F)F)cc3)ccc2OCCN1Cc1ncccc1F | 1.48 | 82 | 0.16 | 3.23 | 2.48 |  | inhibition at 0.3 µM (NaV1.5 [4]): 23%
O=C(NCC1CCCCN1)c1cc(OCC(F)(F)F)ccc1OCC(F)(F)F (stereo unspecified) [FLECAINIDE] |  |  |  |  |  |  | Activity [6]: Toxic; Activity [7]: Toxic
COc1ccnc(CN2CCOc3ccc(-c4ccc(OC(F)(F)F)cc4)cc3C2=O)n1 | 4.52 | 60 | 0.97 | 1.45 | 6.58 |  | inhibition at 1 µM (NaV1.5 [8]): 27%
O=C1c2cc(-c3ccc(OC(F)(F)F)cc3)ccc2OCCN1Cc1ccccn1 | 1.15 | 67 | 0.5 | 2.78 | 2.5 |  | solubility [14]: < 1 µM
O=C1c2cc(-c3ccc(OC(F)(F)F)cc3F)ccc2OCCN1Cc1ncccn1 | 5.13 | 35 | 1.28 | 2.6 | 4.02 |  | inhibition at 3 µM (NaV1.5 [10]): 37%; Activity (Oryctolagus cuniculus [9]): 39%
Cc1noc(Cn2ncc3ccc(-c4ccc(OC(F)(F)F)cc4)cc3c2=O)n1 |  |  |  |  |  | 39 | Kp at 0.5 h [19]: 4.4
O=c1c2cc(-c3ccc(C(F)(F)F)cc3)ccc2nnn1Cc1nnc(C2CC2)o1 |  |  |  |  |  | 51 | Kp at 0.5 h [19]: 0.86; EC50 (Oryctolagus cuniculus [17]): 0.97 µM
Cc1noc(Cn2cnc3ccc(-c4ccc(OC(F)(F)F)cc4)cc3c2=O)n1 |  |  |  |  |  | 48 | Kp at 0.5 h [19]: 15
CC(=O)Nc1ccnc(CN2CCOc3ccc(-c4ccc(OC(F)(F)F)cc4)cc3C2=O)n1 |  |  |  |  |  | 6 | 
COc1ccccc1OCC(O)CN1CCN(CC(=O)Nc2c(C)cccc2C)CC1 (stereo unspecified) [RANOLAZINE] |  |  |  |  |  |  | inhibition (INH) [20]: Not Active; IC50 (Oryctolagus cuniculus [21]): 16 µM; Activity (Oryctolagus cuniculus [22]): 60%; inhibition in vivo at 12 µM (Oryctolagus cuniculus [23]): 60%; EC50 (Oryctolagus cuniculus [17]): 8 µM; inhibition (Homo sapiens [24]): inactive; Activity (Oryctolagus cuniculus [25]): Active; IC50 [26]: 428 µM
CC(=O)Nc1cc(OC(F)(F)F)ccc1-c1ccc2c(c1)C(=O)N(Cc1ncccn1)CCO2 |  |  |  |  |  | 4 | 
Nc1ccnc(CN2CCOc3ccc(-c4ccc(OC(F)(F)F)cc4)cc3C2=O)n1 |  | 52 | 2.48 |  |  |  | inhibition at 3 µM (NaV1.5 [10]): 37%
